An excerpt weighted towards active compounds, which were near 3.3% of everything screened.
AHR activator: activators of human aryl hydrocarbon receptor; AID 2796; AHR-responsive luciferase reporter cells, luminescence; 2.5% of 320,000 active; P35869; activation, % at 5 µM; in the data active = activation above about 47%;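 note: 0% = vehicle wells and 100% = reference agonist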
ABCB6 inh 2: inhibitors of human ABC transporter ABCB6 | AID 602162 | Q9NP58 | K562-ABCB6 porphyrin accumulation, flow cytometry, 1 h; stronger effect = lower value | fluorescence ratio to DMSO, % at 10 µM | 0.19% of 360,000 active;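 active = fluorescence ratio to DMSO below 75%, the collection mean minus 3 SD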;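 note: signal is porphyrin accumulated inside mitochondria; 100% equals median channel fluorescence of DMSO control wells; lower ratio means ABCB6 inhibition with less porphyrin fluorescence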
Target sequence (Q9NP58 whole entry, looked up): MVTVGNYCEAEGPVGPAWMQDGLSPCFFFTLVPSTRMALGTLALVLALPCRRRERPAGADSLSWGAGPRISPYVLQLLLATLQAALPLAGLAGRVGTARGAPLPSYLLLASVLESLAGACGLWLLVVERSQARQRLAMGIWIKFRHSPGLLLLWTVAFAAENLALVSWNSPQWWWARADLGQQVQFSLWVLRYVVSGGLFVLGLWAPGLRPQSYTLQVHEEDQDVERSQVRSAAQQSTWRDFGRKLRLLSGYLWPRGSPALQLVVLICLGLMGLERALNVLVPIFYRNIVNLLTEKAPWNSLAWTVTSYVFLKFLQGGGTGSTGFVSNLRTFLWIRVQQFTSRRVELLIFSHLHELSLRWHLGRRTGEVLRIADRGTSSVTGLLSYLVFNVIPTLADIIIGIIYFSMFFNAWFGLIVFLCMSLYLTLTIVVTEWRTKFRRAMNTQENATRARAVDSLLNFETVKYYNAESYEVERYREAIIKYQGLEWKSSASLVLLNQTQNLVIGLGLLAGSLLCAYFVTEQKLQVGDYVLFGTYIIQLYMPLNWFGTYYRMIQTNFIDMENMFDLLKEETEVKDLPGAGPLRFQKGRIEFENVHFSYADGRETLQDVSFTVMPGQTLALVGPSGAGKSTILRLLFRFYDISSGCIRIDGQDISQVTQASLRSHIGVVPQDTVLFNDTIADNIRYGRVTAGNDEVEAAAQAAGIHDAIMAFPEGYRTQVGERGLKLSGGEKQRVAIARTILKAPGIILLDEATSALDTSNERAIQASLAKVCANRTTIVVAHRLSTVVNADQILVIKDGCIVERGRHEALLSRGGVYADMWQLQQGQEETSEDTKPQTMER
FXN GAA850 act: frataxin GAA850 promoter activation; HEK293 lucGAA850 FXN promoter luciferase reporter, 24 h; percent of 10 µM SAHA response; activation, % at 6 µM; 0.56% of 360,000 active; AID 540364;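 active = activation above the average of all compounds screened plus 3 SD, cutoff fixed separately per campaign, cut at about 7.5% in these data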;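 note: 0% = DMSO wells and 100% = 10 µM SAHA wells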
STAT3 activator: activators of IL-6 induced STAT3 signaling | U3A cells, IL-6 STAT3-luciferase reporter, luminescence; 100% = signal with IL-6 EC80 alone | activation (% of control), % at 5.6 µM | 0.91% of 190,000 active;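 active = activation above the screen-wide mean of compound activation plus 3 SD, cut at about 130% in these data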;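 note: 0% = background luminescence of wells with medium and substrate only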
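Test system: human U3A cells carrying STAT3-luciferase construct; control set: IL-6-only wells as 100% reference; timing: compound pre-incubation 1 h before IL-6, then 6 h stimulation at 37 °C; also added: IL-6 stimulus at 33 ng/mL final; evaluation: % activation versus median of IL-6-stimulated wells; detection: reporter luminescence signal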
GAA30 FXN cntr: counter-screen for GAA850 frataxin promoter activators: GAA30 promoter activation | shares compounds with FXN GAA850 act | AID 588350 | 66% of 1,900 active | activation, % at 6 µM | HEK293 lucGAA30 FXN promoter luciferase, 24 h; DMSO = 0%, 5 µM ipriflavone = 100%;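 active = mean activation above the mean of solvent-only control wells plus 3 SD, cut at about 22% in these data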;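 note: counterscreen of GAA850 promoter hits where activity marks nonselective or luminescence artifacts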
FXN GAA850 conf: GAA850 FXN promoter activation confirmation | AID 588351 | 86% of 1,900 active | activation, % at 6 µM | HEK293 lucGAA850 FXN promoter luciferase reporter, 24 h; 100% = activation by SAHA | shares compounds with FXN GAA850 act;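 active = mean activation above a set limit taken from the primary screen, cut at about 8% in these data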;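 note: 0% = DMSO wells and 100% = 10 µM SAHA wells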
Starred values were filed as active, the others as inactive; nt = no result shown.

SMILES | AHR activator | ABCB6 inh 2 | FXN GAA850 act | STAT3 activator | GAA30 FXN cntr | FXN GAA850 conf
COc1ccc(-c2[nH]c(-c3ccccc3)nc2SCC(=O)NC2CCCC2)cc1 | 37.7 | 98.0 | -2.7 | 102.1 | nt | nt
CN(Nc1cccc(Cl)c1)c1cccc(Cl)c1 | nt | 106.0 | 2.0 | nt | nt | nt
O=C(NC1CCS(=O)(=O)C1)c1cccnc1 (stereo not drawn) | 2.1 | nt | nt | 101.0 | nt | nt
COc1ccc(OC)c(NC(=O)c2ccc(CSc3ncccn3)cc2)c1 | 6.6 | 100.0 | 1.5 | 89.0 | nt | nt
CC1(C)Cc2c(c(N3CCOCC3)nc3sc(C#N)c(N)c23)CS1 | 0.1 | 90.0 | 8.3* | 101.4 | 17.8 | 15.7*
Cc1ccccc1S(=O)(=O)N(C)C[C@@H]1OCc2ccccc2-c2c(n(C)c3ccccc23)C(=O)N([C@H](C)CO)C[C@@H]1C | nt | 106.0 | 19.6* | nt | 17.8 | 10.3*
COc1ccc(C)cc1NC(=O)c1cnc2n(c1=O)CCS2 | 23.6 | 101.0 | 4.5 | 95.6 | nt | nt
COCCN1CCN(c2c(C)c(C)nc3cc(-c4cccc(OC)c4)nn23)CC1 | 1.1 | 94.0 | 10.0* | nt | 72.0* | 20.3*
Cc1ccc(NC(=O)c2sc3ccccc3c2Cl)nc1 | 7.0 | 100.0 | 8.4* | 66.0 | 105.1* | 15.6*
NC(N)=N/N=C/c1cc([N+](=O)[O-])ccc1O | 25.4 | 97.0 | 2.5 | 99.2 | nt | nt
CCCCC1(Cc2ccc([N+](=O)[O-])cc2)C(=O)N(c2ccccc2)N(c2ccccc2)C1=O | -1.6 | 98.0 | 9.5* | 103.8 | 14.1 | 6.8
CC(C)C[C@@]12C(=O)N(c3cccc(Cl)c3)C(=O)N1[C@H](c1ccc(F)cc1)[C@@H]1C(=O)N(C3CCCCC3)C(=O)[C@@H]12 | 0.1 | 98.0 | 12.5* | nt | 21.4 | 20.0*
O=C1/C(=C/c2ccccc2)Oc2cc(OC(=O)N3CCOCC3)ccc21 | 12.1 | 97.0 | 7.8* | 107.7 | 61.6* | 23.7*
COc1ccccc1C(=O)Nc1ccc(N2CCN(C(C)=O)CC2)cc1 | -6.3 | 90.0 | 0.5 | 82.6 | nt | nt
CC[C@@]12C(=O)N(c3cccc(Br)c3)C(=O)N1[C@H](c1ccc(Cl)cc1)[C@@H]1C(=O)N(C3CCCCC3)C(=O)[C@@H]12 | 3.1 | 101.0 | 10.6* | nt | 6.4 | 14.6*
COc1ccc2c(c1)[C@H]1[C@H](CO2)[C@H](c2ccccc2)[C@]2(C)C(=O)N(Cc3ccc(C)cc3)CC(=O)N12 | -0.3 | 92.0 | 12.6* | nt | 11.5 | 9.0*
COc1ccc(NC(=O)C2(C)CCN2C(=O)c2ccc(C(C)(C)C)cc2)cc1OC (stereo not drawn) | nt | 93.0 | 1.5 | nt | nt | nt
COc1ccc([C@@H]2[C@@H]3C(=O)N(C(C)(C)C)C(=O)[C@@H]3[C@]3(CC(C)C)C(=O)N(c4cccc(Br)c4)C(=O)N23)cc1 | 5.0 | 94.0 | 16.7* | nt | 26.5* | 14.4*
COC(=O)N1[C@H](C)C=C[C@]1(Cc1ccccc1)C(=O)NCCCNc1ncc(C(F)(F)F)cc1Cl | 6.4 | 99.0 | 7.8* | nt | 23.4* | 11.2*
O=C(NN1CCOCC1)c1cccc(COc2cccc(Br)c2)c1 | 5.0 | 99.0 | 8.0* | 107.5 | 89.8* | 37.3*
COc1cccc(-c2cc(C(F)(F)F)nc(N3CCCCC3)n2)c1 | 0.8 | 90.0 | -1.7 | 104.0 | nt | nt
Cc1ccc2c(c1)n([O-])c1c([n+]2=O)CCCC1 | 7.2 | 84.0 | -0.8 | 100.2 | nt | nt
O=C(Nc1ccncc1)c1c(F)c(F)c(F)c(F)c1F | -0.7 | 95.0 | 2.3 | nt | nt | nt
Cc1ccc(S(=O)(=O)CCc2nnc(N)s2)cc1 | 1.7 | 87.0 | 1.4 | 106.4 | nt | nt
CC1(C)CC(=O)C2=C(C1)N(Cc1ccccc1)C(=O)C2(NC(=O)C(C)(C)C)C(F)(F)F (stereo not drawn) | 0.9 | 92.0 | -1.3 | 108.8 | nt | nt
SMILES | AHR activator | ABCB6 inh 2 | FXN GAA850 act | STAT3 activator | GAA30 FXN cntr | FXN GAA850 conf
Cc1ccc2nc(SCC(=O)N3CCOCC3)[nH]c2c1 | 24.5 | 109.0 | 0.6 | 102.1 | nt | nt
COc1ccc(CNC(=O)COc2cc(=O)n(C)c3ccccc23)cc1 | 10.2 | 87.0 | -1.9 | 98.7 | nt | nt
COc1cc(OC)c(OC)cc1C=Cc1ccc2ccccc2n1 | nt | 96.0 | 8.9* | nt | 66.9* | 29.7*
O=C(O)/C=C/C(=O)NCCc1ccccc1 | -0.2 | 96.0 | 0.5 | 90.9 | nt | nt
CCC12C(=O)C(CC)(C(c3ccccc3)=C1c1ccccc1)[C@@H]1C(=O)N(c3ccccc3)C(=O)C12 (stereo partly drawn) | 1.7 | 101.0 | 11.5* | 101.5 | 19.7 | 11.4*
O=C1C(C=NCc2ccncc2)=C(O)c2ccccc21 | 37.5 | 101.0 | 1.0 | 108.2 | nt | nt
O=C(Oc1ccc(Cl)c2cccnc12)c1cccc([N+](=O)[O-])c1 | 24.0 | 91.0 | 0.3 | 111.0 | nt | nt
COc1ccccc1C(=O)NC(=O)COc1cc(Cl)ccc1Cl | 4.4 | 96.0 | 2.1 | nt | nt | nt
CON(C)c1nc(OCCNC(=O)OCc2ccc(Cl)cc2C)nc(N(C)C)n1 | -1.4 | 99.0 | 11.9* | 95.1 | 20.5 | 6.2
COc1ccc(C(=O)NCc2nnc(SCC(=O)N3CCc4ccccc43)n2CCc2ccccc2)cc1 | 1.7 | 103.0 | 0.7 | 99.0 | nt | nt
Cc1ccc(CN2CC(=O)N3[C@H]4c5cc(Cl)ccc5OC[C@@H]4[C@H](c4ccccc4)[C@]3(C)C2=O)cc1 | -0.1 | 99.0 | 0.6 | nt | nt | nt
Cc1cccc(CCNc2nc3ccccc3n3nnnc23)c1 | 5.5 | 102.0 | 0.5 | 91.7 | nt | nt
COc1ccc(CCN(C)c2ccc(S(=O)(=O)N3CCCC3)cc2[N+](=O)[O-])cc1OC | 0.9 | 104.0 | 9.9* | 111.7 | 9.2 | 10.6*
COc1ccc(NS(=O)(=O)c2cc(NC(=O)CNC(=O)c3cccc(OC)c3)ccc2C)cc1 | 7.0 | 109.0 | 7.9* | 98.5 | 32.5* | 17.6*
Cc1ccc(C(=O)Nc2ccccc2N2CCN(C(=O)C(C)C)CC2)cc1C | 16.7 | 90.0 | 2.4 | 113.4 | nt | nt
CNC(=O)Cn1nc(C)c(S(=O)(=O)N2CCOCC2)c1C | -1.7 | 99.0 | 0.6 | nt | nt | nt
OCC1CCCN(C(=S)Nc2ccc(Oc3ccccc3)cc2)C1 (stereo not drawn) | 9.2 | 98.0 | 10.8* | 109.2 | 105.4* | 34.2*
COc1ccc2sc3c(=O)[nH]c4ccccc4c3c2c1 | 24.0 | 102.0 | -4.5 | 123.0 | nt | nt
CC(C)=CC(=O)NCCc1ccccc1 | 6.2 | 102.0 | 15.0* | 95.8 | 74.8* | 20.5*
Cc1ccc(/C=N/NC(=O)C(C)Oc2ccccc2[N+](=O)[O-])s1 (stereo not drawn) | 8.1 | 101.0 | 11.0* | 105.2 | 25.6* | 5.3
O=C(NCc1ccco1)C(c1ccc(F)cc1)N(C(=O)Cc1cccs1)c1cccnc1 (stereo not drawn) | 4.4 | 94.0 | -0.4 | 113.3 | nt | nt
CC[C@@]12C(=O)N(c3cccc(Cl)c3)C(=O)N1[C@H](c1ccc(Br)cc1)[C@@H]1C(=O)N(C(C)(C)C)C(=O)[C@@H]12 | 2.2 | 97.0 | 14.4* | nt | 34.9* | 17.2*

Source: PubChem
